Measurements collected from several papers.
Each line is one published result; the experiments were not run side by side.
Target: Mitogen-activated protein kinase kinase kinase 19 (MAP3K19, Homo sapiens, UniProt Q56UN5)
Sequence (Q56UN5 1-1328, as in one of the studies): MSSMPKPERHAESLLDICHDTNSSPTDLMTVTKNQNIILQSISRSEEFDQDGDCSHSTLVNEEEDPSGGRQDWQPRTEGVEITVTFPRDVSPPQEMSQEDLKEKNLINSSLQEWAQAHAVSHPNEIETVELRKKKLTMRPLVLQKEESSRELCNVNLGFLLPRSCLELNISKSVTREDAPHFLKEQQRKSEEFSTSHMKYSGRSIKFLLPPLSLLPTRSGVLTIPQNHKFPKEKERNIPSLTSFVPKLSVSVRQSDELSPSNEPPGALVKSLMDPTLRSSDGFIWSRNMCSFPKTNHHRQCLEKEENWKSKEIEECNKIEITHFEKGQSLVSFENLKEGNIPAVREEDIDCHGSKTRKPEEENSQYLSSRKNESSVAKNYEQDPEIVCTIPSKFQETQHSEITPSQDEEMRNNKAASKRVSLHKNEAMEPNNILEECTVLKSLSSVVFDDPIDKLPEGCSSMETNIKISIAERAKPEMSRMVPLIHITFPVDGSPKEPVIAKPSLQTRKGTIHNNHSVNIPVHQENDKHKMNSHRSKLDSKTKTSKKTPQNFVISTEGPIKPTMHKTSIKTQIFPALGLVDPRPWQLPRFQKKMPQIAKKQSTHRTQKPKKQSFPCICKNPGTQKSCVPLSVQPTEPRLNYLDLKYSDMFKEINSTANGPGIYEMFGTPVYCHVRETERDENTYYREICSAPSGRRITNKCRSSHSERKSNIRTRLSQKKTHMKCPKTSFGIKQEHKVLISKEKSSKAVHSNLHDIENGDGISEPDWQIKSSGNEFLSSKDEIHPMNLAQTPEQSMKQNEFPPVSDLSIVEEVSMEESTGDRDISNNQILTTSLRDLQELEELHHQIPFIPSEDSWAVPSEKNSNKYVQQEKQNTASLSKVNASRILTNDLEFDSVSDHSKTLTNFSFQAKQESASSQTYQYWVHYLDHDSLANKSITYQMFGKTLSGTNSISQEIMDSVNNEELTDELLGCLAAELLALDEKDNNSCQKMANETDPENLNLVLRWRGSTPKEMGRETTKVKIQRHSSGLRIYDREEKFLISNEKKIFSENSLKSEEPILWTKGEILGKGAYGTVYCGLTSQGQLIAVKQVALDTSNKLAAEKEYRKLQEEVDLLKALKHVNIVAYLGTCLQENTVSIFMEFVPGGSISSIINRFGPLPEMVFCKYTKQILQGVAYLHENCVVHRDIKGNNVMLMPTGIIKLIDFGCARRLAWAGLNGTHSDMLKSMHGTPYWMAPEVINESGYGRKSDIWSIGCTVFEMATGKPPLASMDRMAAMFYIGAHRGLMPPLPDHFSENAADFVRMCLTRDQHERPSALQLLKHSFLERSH

SMILES | effect on | technique | concentration | remaining binding [%]
O=C(NCCCC1CCCCC1)c1ccc(CNC(=O)c2cnn(-c3ccccc3)c2C(F)(F)F)cc1 | cell-free assay | competition with immobilised ligand | 0.1 µM | 89
COc1ncc2cc3ccccc3nc2c1C#N | cell-free assay | competition with immobilised ligand | 5 µM | 81
N[C@@H]1CCN(c2nccc(-c3cnn4ncccc34)n2)C1 | binding | – | 1 µM | 76
C[C@@H](c1ccc(-n2cnc3c(N)ncnc32)cc1)N1CCc2nn(C)c(Cc3ccccc3)c2C1=O | binding | competition with immobilised ligand | 0.1 µM | 47
O=C(NCC1CCOCC1)c1n[nH]cc1NC(=O)c1c(F)cccc1F | binding | competition with immobilised ligand | 1 µM | 52
Cc1cnn2ncc(-c3ccnc(N(C)C)n3)c2c1 | binding | – | 1 µM | 75
Cc1cnc(Nc2ccc(C(=O)N3CCC(N4CCCC4)CC3)cc2)nc1-c1cc2ccccc2s1 | binding | competition with immobilised ligand | 1 µM | 0
Cc1nc(C2CCN(C(=O)c3ccc(OC(F)(F)F)cc3N)CC2)c2ncc(N3CCN(C)CC3)cc2n1 | cell-free assay | competition with immobilised ligand | 1 µM | 79
CN(c1nccc(-c2cnn3ncccc23)n1)C1CC1 | binding | – | 1 µM | 99
CCCOc1ccc([C@@H]2[C@@H](C(=O)O)[C@H](c3ccc4c(c3)OCO4)CN2CC(=O)Nc2c(CC)cccc2CC)cc1 | cell-free assay | competition with immobilised ligand | 1 µM | 93
O=C(c1ccc(Nc2nccc(-c3cc4ccccc4s3)n2)cc1)N1CCC(N2CCCC2)CC1 | binding | competition with immobilised ligand | 1 µM | 0
COc1ccc2c(c1)O[C@@H](c1ccc(OC)c(OC)c1)C[C@H]2NC(=O)C1(c2ccc3c(c2)OC(F)(F)O3)CC1 | cell-free assay | competition with immobilised ligand | 1 µM | 83
CN(C)c1ncc(F)c(-c2cnn3ncccc23)n1 | binding | – | 1 µM | 69
O=C(NCCCN1CCOCC1)c1ccc(Nc2ncc(Cl)c(-c3ccc(Cl)s3)n2)cc1 | binding | competition with immobilised ligand | 1 µM | 0
CC(=O)N1CCC(c2ccc(C(=O)NC3=NCCN3)cc2C(F)(F)F)CC1 | cell-free assay | competition with immobilised ligand | 1 µM | 100
COc1cnc(Nc2cccc(S(N)(=O)=O)c2)nc1N1CCN(c2ccccc2)CC1 | binding | competition with immobilised ligand | 1 µM | 71
COc1ccnn2ncc(-c3ccnc(N(C)C)n3)c12 | binding | – | 1 µM | 54
Cc1cc(NC(=O)c2cccc(S(F)(F)(F)(F)F)c2)cc(-n2ccn3nc(-c4cccnc4)cc23)c1 | cell-free assay | competition with immobilised ligand | 1 µM | 100
CCN1CCN(Cc2ccc(C(=O)Nc3ccc(C)c(Oc4ccc5c(c4)CC(=O)N5)c3)cc2C(F)(F)F)CC1 | binding | competition with immobilised ligand | 1 µM | 100
C[C@@H]1CCN(c2nccc(-c3cnn4ncccc34)n2)C1 | binding | – | 1 µM | 79
